Most compounds without a hit are left out; they make up all but 5.1% or so of the library.
STAT1 activator: STAT1 signaling activators, primary screen, cell-based, HTS, luciferase reporter | NIH 3T3 STAT1-luciferase reporter, IFN-gamma, luminescence; 100% = IFN-gamma alone, no compound | activation (% of control), % at 5.5 µM | 2.6% of 200,000 active | AID 932, 2007;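 active = activation above the screen-wide mean activation plus 3 SD, cut at about 130% in these data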;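 also: raw ratio to IFN-gamma control signal so 100% means no change and 0% no light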
NF-kB expr up: activators of NF-kB expression in neurons, primary screen, cell-based, HTS; 1.6% of 190,000 active; human neuronal cells, NF-kB reporter expression; active compounds read high; fold change at 12.5 µM; in the data active = fold change above about 3.3
STAT3 activator: IL-6 driven STAT3 reporter potentiators, primary screen, U3A cells, luciferase, luminescence, MLSCN library | IL-6 STAT3-luciferase reporter; 100% = signal with IL-6 EC80 alone | activation (% of control), % at 5.6 µM | 0.91% of 190,000 active | AID 871, 2007;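 active = activation above the screen-wide mean of compound activation plus 3 SD, cut at about 130% in these data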;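 also: 0% = background luminescence of wells with medium and substrate only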
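Test system: STAT3-luciferase reporter U3A cells; Detection: reporter luminescence signal; Times: 1 h compound pre-exposure, 6 h IL-6 stimulation, 37 °C; Benchmarks: IL-6-only high control; Also added: IL-6 stimulus at 33 ng/mL final.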
APP 5'UTR act: activators of APP 5'UTR luciferase reporter, primary screen, SH-SY5Y cells; SH-SY5Y APP 5'UTR luciferase reporter, luminescence; zero percent = DMSO vehicle wells; activation, % at 2 µM; 1% of 190,000 active; AID 1276, 2008;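 active = activation above a set limit, based on mean plus 3 SD of controls, cut at about 140% in these data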
STAT3 inh: IL-6 driven STAT3 reporter inhibitors, primary screen, U3A cells, luciferase, luminescence, MLSCN library; IL-6 STAT3-luciferase reporter; host cell line lacks STAT1; inhibition, % at 5.5 µM; 0.89% of 190,000 active; AID 862, 2007;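 active = inhibition above the mean inhibition across all screened compounds plus 3 SD, cut at about 44% in these data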;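 also: 0% = DMSO only wells and 100% = 100 µM nifuroxazide control wells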
STAT1 blocker: STAT1 signaling inhibitors, primary screen, cell-based, HTS, luciferase reporter; NIH 3T3 STAT1-luciferase reporter, IFN-gamma, luminescence; inhibition, % at 5.5 µM; 0.35% of 200,000 active; AID 920, 2007;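 active = inhibition above a set limit, the mean inhibition across all tested compounds plus 3 SD, cut at about 34% in these data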;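 also: 0% = IFN-gamma with DMSO and 100% = IFN-gamma with 300 µM nifuroxazide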
An asterisk follows results filed as active; / = no result shown.

SMILES | STAT1 activator | NF-kB expr up | STAT3 activator | APP 5'UTR act | STAT3 inh | STAT1 blocker
c1ccc(-c2nc(-c3ccncc3)no2)cc1 | 138* | 2.2 | 94 | 103 | 9 | -41
COc1ccc(C)cc1NC(=O)CC(NC(C)=O)c1ccccc1 (stereo unspecified) | 100 | 1.2 | 101 | -18 | 7 | 0
CC(=O)c1c(C)[nH]c(C(=O)Nc2nc(-c3ccc(Cl)cc3)cs2)c1C | 101 | 0.35 | 102 | 7 | 2 | -1
Cc1nnc2ccc(-c3ccc(NC(=O)c4ccco4)cc3)nn12 | 97 | 0.92 | 79 | 8 | 30 | 3
COc1ccc2[nH]c3c(=O)n4c(nc3c2c1)SCC4 | 93 | 1.4 | 82 | 6 | 24 | 7
O=C(Oc1ccccc1/C=C\C(=O)c1cc2ccccc2o1)c1ccccc1 | 86 | 5.7* | 107 | 163* | -4 | 16
O=C(N/N=C/c1cccs1)c1ccc2c(c1)OCO2 | 129* | 1 | 93 | 104 | 7 | -32
CCC(=O)Oc1ccc(C(=O)Nc2ccc3c(c2)OCO3)cc1 | 137* | 1 | 94 | 142* | 12 | -45
CC(=O)C(Cc1ccccc1)NC(=O)CN1CCN(Cc2ccccc2)CC1 (stereo unspecified) | 89 | 1.3 | 102 | 45 | -3 | 12
O=C(NC1=NCCS1)C1COc2ccccc2O1 (stereo unspecified) | 29 | 0.33 | 14 | -2 | 99* | 77*
CCOC(=O)c1ccc(NC(=O)CN2CCN(Cc3ccccc3)CC2)cc1 | 96 | 1.3 | 105 | 8 | -4 | 2
CCSc1nnc(NC(=O)C2Cc3ccccc3CN2S(=O)(=O)CC)s1 (stereo unspecified) | 120 | 1.1 | 93 | -1 | 10 | -22
O=C(O)c1ccccc1CSc1nc2ccccc2o1 | 140* | 1.8 | 115 | 29 | -13 | -44
COc1ccccc1NC(=O)CSc1nnc(CCNC(=O)c2ccc(C)cc2)n1C | 104 | 1.3 | 106 | -1 | -1 | -7
COc1ccc2oc(=O)c(-c3csc(Nc4ccc(O)cc4)n3)cc2c1 | 116 | 3.6* | 88 | -7 | 21 | -17
CC(/C=N/NC(=O)Cc1cccs1)=C\c1ccccc1 | 124 | 1.9 | 115 | 77 | -17 | -26
Cc1cc(NCCCN2CCOCC2)n2ncc(-c3ccc(Cl)cc3)c2n1 | 109 | 1.1 | 125 | 47 | -27 | -10
Cc1ccc(Nc2nc(C)cs2)cc1 | 130* | 0.94 | 85 | 199* | 20 | -35
CCOc1ccc(Cc2noc3c2C(=O)CC(C)(C)C3)cc1OCC | 94 | 1.9 | 106 | 15 | -1 | 5
Cc1ccc(-c2nc3ccccc3c(C(=O)NCc3cccs3)c2C)cc1 | 87 | 0.61 | 143* | -9 | -54 | 14
CCc1nc(SCC(=O)Nc2cccc(C(F)(F)F)c2)c2c(=O)n(C)c(=O)n(C)c2n1 | 97 | 0.94 | 89 | 0 | 18 | 4
O=C(Oc1ccccc1/C=C\C(=O)c1cc2ccccc2o1)c1cccc(F)c1 | 102 | 4* | 127 | 76 | -32 | -3
O=C1CCNc2cc3ccccc3cc21 | 100 | 0.71 | 137* | -5 | -40 | -1
CC(C)C(=O)Nc1cccc(NC(=O)c2cc3ccccc3o2)c1 | 130* | 1.5 | 94 | 36 | 10 | -31
S=c1cnc2ccccc2[nH]1 | 100 | 1 | 104 | 26 | 4 | -2
SMILES | STAT1 activator | NF-kB expr up | STAT3 activator | APP 5'UTR act | STAT3 inh | STAT1 blocker
CCC(c1nnnn1C1CCCC1)N1CCC(C(N)=O)CC1 (stereo unspecified) | 99 | 1.3 | 102 | 8 | -1 | 0
Cc1cccnc1NC(=O)c1c(O)c2ccccc2n(C)c1=O | 105 | 1.1 | 133* | -3 | -39 | -5
N/C(=N\OC(=O)c1ccccc1Cl)c1ccccc1 | 100 | 7.7* | 99 | 166* | 1 | 0
COc1ccc(C2=NN(S(C)(=O)=O)C(c3cccs3)C2)cc1 (stereo unspecified) | 143* | 3.9* | 119 | 110 | -14 | -48
CC(=O)C1=C(C)OC(N)=C(C#N)C1c1cc2cc(C)c(C)cc2nc1Cl (stereo unspecified) | 96 | 1.1 | 178* | 30 | -94 | 5
NC(=O)c1ccccc1N/C=C/C(=O)c1cccs1 | 138* | 5.4* | 78 | / | 32 | -42
c1ccc(-n2ncc3c(NCCN4CCOCC4)ncnc32)cc1 | 133* | 1.8 | 106 | 30 | -3 | -36
CCOC(=O)c1cnn(-c2ccccc2)c1-n1cccc1C(=O)C(=O)Nc1ccccc1C(F)(F)F | 105 | 0.75 | 108 | 12 | -3 | -5
Cn1ccnc1SCC(=O)Nc1cccc(C(F)(F)F)c1 | 107 | 1.5 | 88 | 11 | 20 | -6
CC(Cc1ccccc1)NC(=O)c1ccc([N+](=O)[O-])cc1 (stereo unspecified) | 143* | 3.1 | 109 | 104 | -7 | -48
CC(=O)OCc1nc2ccccc2s1 | 135* | 1.3 | 163* | 17 | -75 | -38
O=C(Cc1ccccc1)NNC(=O)c1cnccn1 | 100 | 1.1 | 102 | -4 | 0 | 0
Cc1ccccc1-c1nnc(NC(=O)c2cc3ccccc3oc2=O)s1 | 103 | 1.2 | 100 | 19 | 0 | -3
COC(=O)c1ccc(NC(=O)C2CCCO2)cc1 (stereo unspecified) | 100 | 1.6 | 88 | 11 | 23 | 0
O=C(CC1CCCC1)Nc1nc2ccccc2[nH]1 | 144* | 2.3 | 109 | 91 | -6 | -48
COc1ccc(/C(=C/c2ccc(OC(F)F)c(OC)c2)C(=O)O)cc1OC | 97 | 0.97 | 103 | 17 | 0 | 3
CCOC(=O)CN1C(=O)C2(OCCCO2)c2ccccc21 | 104 | 1.7 | 106 | 14 | -5 | -5
CC1CN/C(=C\C(=O)c2ccc(Cl)cc2)C(=O)N1 (stereo unspecified) | 125 | 4.7* | 77 | 175* | 31 | -27
Cc1ccc(S(=O)(=O)NNC(=O)C(=O)NNS(=O)(=O)c2ccc(C)cc2)cc1 | 94 | 1.1 | 99 | 6 | 5 | 4
Cc1ccc(/C=N/Nc2nc(Cl)c(Cl)cc2Cl)s1 | 147* | 2.6 | 108 | 71 | -5 | -52
